# Data: article PMC3539145 (Scientific Reports, 2013)
# Assays:
# [1] = target: human thymidylate synthase (h-TS) (Homo sapiens, UniProt P04818); assay: Human thymidylate synthase activity; format: biochemical
# [2] = target: T1, AC (Homo sapiens, UniProt Q13510); assay: AC activity in lysates of treated intact SW403 cells; format: cell-based
# T1 sequence (Q13510 22-395): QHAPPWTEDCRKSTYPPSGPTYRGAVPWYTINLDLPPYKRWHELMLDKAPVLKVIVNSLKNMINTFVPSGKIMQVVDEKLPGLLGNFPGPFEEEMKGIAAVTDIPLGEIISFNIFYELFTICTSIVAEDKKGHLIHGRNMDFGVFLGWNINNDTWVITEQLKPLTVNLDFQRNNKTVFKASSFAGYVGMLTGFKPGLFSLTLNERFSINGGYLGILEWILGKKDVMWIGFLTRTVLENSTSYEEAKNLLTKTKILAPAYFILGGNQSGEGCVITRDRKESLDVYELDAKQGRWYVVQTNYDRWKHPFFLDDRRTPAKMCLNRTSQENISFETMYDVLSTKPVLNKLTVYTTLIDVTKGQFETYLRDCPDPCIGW
# Summary of the method: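 Intact cells were exposed to test compound at 0.3–10 µM, with AC activity read 3 h later in cell lysates. A time course used 3 µM over various intervals. Vehicle was 0.1% DMSO in DMEM. SW403 cells were grown in DMEM with 10% FBS at 37°C, 5% CO2. Data are mean ± s.e.m., n = 3–6, each assay in duplicate.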
# [3] = target: T1, AC; assay: AC activity in lysates of treated intact LNCaP cells; format: cell-based; conditions: 0.3–10 µM for 3 h; 3 µM for various time intervals
# [4] = target: T2, AC (Mus musculus, UniProt Q9WV54); assay: AC activity measured ex vivo in mouse tissues after i.p. injection; set-up: species or system mice; conditions: for AC activity in mouse lungs and brain cortex: 10 or 30 mg-kg^−1 i.p., ex vivo 2 h after injection
# T2 sequence (Q9WV54 19-394): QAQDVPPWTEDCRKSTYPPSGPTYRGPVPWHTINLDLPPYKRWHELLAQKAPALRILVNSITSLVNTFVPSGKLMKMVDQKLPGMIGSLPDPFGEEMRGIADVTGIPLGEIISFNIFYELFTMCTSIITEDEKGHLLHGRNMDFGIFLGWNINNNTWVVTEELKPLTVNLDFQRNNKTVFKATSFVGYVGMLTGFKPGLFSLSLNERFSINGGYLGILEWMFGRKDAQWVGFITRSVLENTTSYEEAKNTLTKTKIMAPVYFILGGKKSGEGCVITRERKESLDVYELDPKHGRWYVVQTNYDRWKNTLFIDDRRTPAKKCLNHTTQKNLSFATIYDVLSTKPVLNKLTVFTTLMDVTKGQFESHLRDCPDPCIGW
# Summary of the method: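 Male Swiss Webster mice (20–35 g) received test compound at 10 or 30 mg-kg−1 i.p. (1 ml-kg−1) in 15% polyethylene glycol/15% Tween-80/70% saline. Mice were killed by cervical dislocation 2 h after dosing. Lungs and brain cortex were frozen in liquid nitrogen and stored at −80°C. AC activity was measured ex vivo. Data are mean ± s.e.m., n = 6.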
# [5] = system: mouse tissues (lungs and cerebral cortex); assay: Ceramide levels in mouse tissues after i.p. injection; format: in vivo; conditions: mice, 10 or 30 mg-kg^−1 i.p., lungs and brain cortex, 2 h
# Summary of the method: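 Male Swiss Webster mice (20–35 g) receive test compound i.p. (10 or 30 mg-kg−1; 1 ml-kg−1) in 15% PEG, 15% Tween-80 and 70% saline, or vehicle alone. They are killed by cervical dislocation 2 h later. Lungs and cerebral cortex are snap-frozen in liquid nitrogen, stored at −80°C, and ceramide is measured by LC/MS. Mean ± s.e.m., n = 6.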
# [6] = system: HEK 293 cells; assay: Cell viability of native HEK 293 cells; format: cell-based, human
# Summary of the method: (§1)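 Native HEK 293 cells and HEK 293 cells transfected with V5/His-tagged rat AC (pEF6 vector) and selected with G418 (0.3 mg/mL) are exposed to graded test-compound concentrations added in DMSO (final 0.1%). Cells are harvested, spun at 800xg for 10 min and resuspended in PBS. They are mixed 1:1 with 0.4% Trypan blue for 1 min, and viable cells are counted on a hemocytometer. Mean ± s.e.m., n = 4.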
# [7] = system: AC-overexpressing HEK 293 cells; assay: Cell viability of AC-overexpressing HEK 293 cells; format: cell-based, human
# Summary of the method: as §1
# [8] = system: SW403 cells; assay: Ceramide levels in SW403 cells; format: cell-based, human; conditions: 3 μM, 3 h
# Summary of the method: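 SW403 human colon adenocarcinoma cells are grown in DMEM with 10% FBS at 37°C and 5% CO2. They are treated with test compound at 3 µM, or with vehicle (0.1% DMSO in DMEM), for 3 h. Ceramide species, including d18:1/14:0, 16:0 and 18:0, are identified and quantified by LC/MS. Values are compared with vehicle by one-way ANOVA with Tukey's test.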
# [9] = system: AC; conditions: read-out: AC IC50; in vitro, in keratinocytes; cited from earlier work
# [10] = system: SW403 cells; assay: SW403 cell viability; format: cell-based, human; conditions: for interaction with taxol on SW403 cell viability / interaction with 5-FU on SW403 cell viability: isobolographic analyses; for interaction with 5-FU on SW403 cell viability: 5-FU 0.3 µM; for change in SW403 cell viability: single treatment, 3 μM, 3 h
# Summary of the method: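 SW403 cells (2×10^5) are seeded the day before and treated in serum-free DMEM with test compound (0.1–100 µM) plus a partner drug (for 5-FU, 0.3 µM). Additions are repeated every 24 h over 72 h. Viability is read by Trypan blue exclusion on a hemocytometer. Interaction is assessed isobolographically, comparing experimental EC50 with the theoretical EC50 from the isobole equation.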
# [11] = Homo sapiens, HEK293, 24 h, read-out: EC50 (cell death / cell viability)
# Sequence of human thymidylate synthase (h-TS) (P04818 whole entry): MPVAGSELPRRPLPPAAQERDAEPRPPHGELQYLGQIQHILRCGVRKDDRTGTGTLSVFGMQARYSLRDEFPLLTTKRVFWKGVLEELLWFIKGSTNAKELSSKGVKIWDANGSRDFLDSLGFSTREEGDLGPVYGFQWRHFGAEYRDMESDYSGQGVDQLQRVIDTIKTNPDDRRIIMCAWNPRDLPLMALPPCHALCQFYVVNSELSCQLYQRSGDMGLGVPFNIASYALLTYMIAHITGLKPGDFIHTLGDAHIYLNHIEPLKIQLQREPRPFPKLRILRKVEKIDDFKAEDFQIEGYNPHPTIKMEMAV
smiles,measurement,setting,value
"CCCCCCNC(=O)n1cc(F)c(=O)[nH]c1=O [Carmofur, 1-hexylcarbamoyl-5-fluorouracil]",IC50,[1],1210 ± 190 µM
same,AC activity in SW403 cells,"[2]; 0.3–10 µM for 3 h, 3 µM for various time intervals",concentration- and time-dependent reduction
same,AC activity in LNCaP cells,[3],inhibits AC
same,AC activity in mouse lungs and brain cortex,[4]; mice,dose-dependent inhibition
same,tissue ceramide content,[5],increases in tissue ceramide content
same,EC50,[6]; [11],1.4 µM
same,EC50 in AC-overexpressing cells relative to native cells,"[7]; HEK 293-AC vs native HEK 293, 24 h",50 fold
same,EC50,[7]; [11],66 µM
"O=c1[nH]cc(F)c(=O)[nH]1 [Compound 5-FU, 5-fluorouracil, reference compound]",AC activity in SW403 cells,"[2]; 3 μM, 3 h",did not cause any detectable changes
same,ceramide levels in SW403 cells,[8],did not cause any detectable changes
same,AC activity in mouse tissue,"[4]; mice, 30 mg-kg^−1 i.p., 2 h, lungs (Figure 3A)",no statistically detectable effect
"CCCC[C@@H](C)[C@@H](OC(=O)C[C@@H](CC(=O)O)C(=O)O)[C@H](C[C@@H](C)C[C@H](O)CCCC[C@@H](O)C[C@H](O)[C@H](C)N)OC(=O)C[C@@H](CC(=O)O)C(=O)O [FB1, fumonisin B1]",effect of FB1 on carmofur induced cell death,"[6]; HEK 293 cells, combination of carmofur plus FB1, Trypan blue",does not decrease carmofur induced cell death
"CCCCCCCCCCCCCC(=O)N[C@H](CO)[C@H](O)c1ccc([N+](=O)[O-])cc1 [Compound B13, (1R, 2R)-2-(N-tetradecanoylamino)-1-(4-nitrophenyl)-1,3-propanediol]",IC50,[9],~10 µM
"CCCCCCNC(=O)n1cc(C(F)(F)F)c(=O)[nH]c1=O [ARN398, 5-trifluoromethyl-N-hexyl-2,4-dioxo-pyrimidine-1-carboxamide]",IC50,[1],1340 ± 268 µM
same,ceramide levels in SW403 cells,[8],increased ceramide levels
same,interaction with taxol on SW403 cell viability,[10],Super-additive effects
same,interaction with 5-FU on SW403 cell viability,[10],acted synergistically
same,change in SW403 cell viability,[10],did not result in any statistically detectable change
"CCCCCCNC(=O)n1cc(C)c(=O)[nH]c1=O [ARN081, N-hexyl-5-methyl-2,4-dioxo-pyrimidine-1-carboxamide]",IC50,[1],762 ± 123 µM
"CCCCCCNC(=O)n1ccc(=O)[nH]c1=O [ARN080, N-hexyl-2,4-dioxo-pyrimidine-1-carboxamide]",IC50,[1],196 ± 27 µM
same,ceramide levels in SW403 cells,[8],increased ceramide levels
same,AC activity in mouse lungs and brain cortex,[4]; mice,substantially reduced
same,ED50,"[4]; mouse, ip, 2 h, read-out: median inhibitory dose, ID50 (AC activity in vivo)",~10 mg/kg
same,interaction with taxol on SW403 cell viability,[10],Super-additive effects
same,interaction with 5-FU on SW403 cell viability,[10],acted synergistically
same,change in SW403 cell viability,[10],did not result in any statistically detectable change
"CCCCCCNC(=O)n1cc(Cl)c(=O)[nH]c1=O [ARN082, 5-chloro-N-hexyl-2,4-dioxo-pyrimidine-1-carboxamide]",IC50,[1],496 ± 82 µM
